Data on 16 molecules can be found in ChEMBL document CHEMBL2390854, “Green synthesis of tetrahydropyrimidine analogues and evaluation of their antimicrobial activity” (2013).

The structures appear in SMILES notation. Converted amounts (≈) assume the structure as drawn.

For one assay, the system named is Aspergillus niger. Nature of the assay: Antifungal activity against Aspergillus niger NCIM 1196 by agar dilution method. The class given is functional. In short, it runs like this: (§1)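 MIC determined by standard agar dilution per CLSI guidelines. Fluconazole and miconazole were reference drugs, and dimethyl sulfoxide was the solvent control.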
The test system of a further assay is Aspergillus flavus. Nature of the assay: Antifungal activity against Aspergillus flavus NCIM 539 by agar dilution method. It is filed as functional. In short, it runs like this:
as §1
(In general: In agar dilution the substance is mixed into plates at graded concentrations.)

For another assay, the system named is Candida albicans. Nature of the assay: Antifungal activity against Candida albicans NCIM 3471 by agar dilution method. It is filed as functional. The procedure, abridged: as §1
Assay [1] has as its system Escherichia coli. Put plainly: Antibacterial activity against Escherichia coli NCIM 2256 by broth dilution method. It is filed as functional. The procedure, abridged: (§2)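 MIC by broth dilution following CLSI guidelines. Ciprofloxacin and ampicillin served as reference drugs.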
Background: In broth dilution the organism is exposed to a series of concentrations in liquid medium.

The next assay has as its system Staphylococcus aureus. Put plainly: Antibacterial activity against Staphylococcus aureus NCIM 2901 by broth dilution method. It is filed as functional. The procedure, abridged: as §2
In assay [2] the test system is Escherichia coli. Put plainly: Antibacterial activity against Escherichia coli NCIM 2256 by broth dilution method.
A further assay deals with Bacillus subtilis. Nature of the assay: Antibacterial activity against Bacillus subtilis NCIM 2063 by broth dilution method. It is filed as functional. In short, it runs like this: as §2

As to `COC(=O)C1=C(C(=O)OC)N(c2ccc(O)cc2)CN(c2ccc(O)cc2)C1`, the MIC (as a rule, the lowest concentration found to suppress growth) came out at 50 µg/mL (≈ 130 µM) with Aspergillus niger; 50 µg/mL (≈ 130 µM) with Aspergillus flavus; 75 µg/mL (≈ 195 µM) with Candida albicans; 80 µg/mL (≈ 208 µM) in the assay on Escherichia coli [1]; 90 µg/mL (≈ 234 µM) against Staphylococcus aureus; 80 µg/mL (≈ 208 µM) in the assay with Escherichia coli [2].

As to `COC(=O)C1=C(C(=O)OC)N(c2cccc([N+](=O)[O-])c2)CN(c2cccc([N+](=O)[O-])c2)C1`, the MIC came out at 100 µg/mL (≈ 226 µM) in the assay with Aspergillus niger; 100 µg/mL (≈ 226 µM) in the assay on Aspergillus flavus; 100 µg/mL (≈ 226 µM) in the assay on Candida albicans; 80 µg/mL (≈ 181 µM) against Escherichia coli [1]; 80 µg/mL (≈ 181 µM) against Staphylococcus aureus; 100 µg/mL (≈ 226 µM) against Bacillus subtilis.

As for `COC(=O)C1=C(C(=O)OC)N(c2ccccn2)CN(c2ccccn2)C1`, the MIC against Aspergillus niger turned out to be 25 µg/mL (≈ 70.5 µM); against Aspergillus flavus, 12.5 µg/mL (≈ 35.3 µM); in the assay on Candida albicans it was 25 µg/mL (≈ 70.5 µM); in the assay on Escherichia coli [1] it was 60 µg/mL (≈ 169 µM); against Staphylococcus aureus it was 80 µg/mL (≈ 226 µM); in the assay with Bacillus subtilis, 40 µg/mL (≈ 113 µM).

Consider `COC(=O)C1=C(C(=O)OC)N(c2nc3ccc(OC)cc3s2)CN(c2nc3ccc(OC)cc3s2)C1`, for which the MIC in the assay on Aspergillus niger turned out to be 12.5 µg/mL (≈ 23.7 µM); against Aspergillus flavus, 12.5 µg/mL (≈ 23.7 µM); in the assay on Candida albicans, 25 µg/mL (≈ 47.5 µM); with Escherichia coli [1], 40 µg/mL (≈ 76 µM); in the assay with Staphylococcus aureus it was 100 µg/mL (≈ 190 µM); against Bacillus subtilis, 25 µg/mL (≈ 47.5 µM).

For the molecule `CCOC(=O)C1=C(C(=O)OCC)N(c2nc3ccc(OC)cc3s2)CN(c2nc3ccc(OC)cc3s2)C1`, the minimum inhibitory concentration (MIC) amounted to 12.5 µg/mL (≈ 22.5 µM) against Aspergillus niger; 12.5 µg/mL (≈ 22.5 µM) in the assay on Aspergillus flavus; 25 µg/mL (≈ 45.1 µM) with Candida albicans; 15 µg/mL (≈ 27 µM) with Escherichia coli [1]; 100 µg/mL (≈ 180 µM) against Staphylococcus aureus; 20 µg/mL (≈ 36.1 µM) in the assay on Bacillus subtilis.

With `COC(=O)C1=C(C(=O)OC)N(c2ccccc2)CN(c2ccccc2)C1`, the MIC was 25 µg/mL (≈ 70.9 µM) against Aspergillus niger; 25 µg/mL (≈ 70.9 µM) in the assay with Aspergillus flavus; 50 µg/mL (≈ 142 µM) with Candida albicans; 60 µg/mL (≈ 170 µM) in the assay with Escherichia coli [1]; 90 µg/mL (≈ 255 µM) in the assay on Staphylococcus aureus; 30 µg/mL (≈ 85.1 µM) against Bacillus subtilis.

Regarding `COC(=O)C1=C(C(=O)OC)N(c2ccc(Cl)cc2)CN(c2ccc(Cl)cc2)C1`, the MIC stood at 25 µg/mL (≈ 59.3 µM) against Aspergillus niger; 25 µg/mL (≈ 59.3 µM) in the assay on Aspergillus flavus; 25 µg/mL (≈ 59.3 µM) with Candida albicans; 60 µg/mL (≈ 142 µM) against Escherichia coli [1]; 100 µg/mL (≈ 237 µM) against Staphylococcus aureus; 40 µg/mL (≈ 94.9 µM) with Bacillus subtilis.

For `CCOC(=O)C1=C(C(=O)OCC)N(c2ccccc2)CN(c2ccccc2)C1`, the MIC in the assay with Aspergillus niger is 25 µg/mL (≈ 65.7 µM); with Aspergillus flavus, 25 µg/mL (≈ 65.7 µM); in the assay on Candida albicans, 50 µg/mL (≈ 131 µM); with Escherichia coli [1], 15 µg/mL (≈ 39.4 µM); in the assay on Staphylococcus aureus it was 60 µg/mL (≈ 158 µM); against Bacillus subtilis it was 25 µg/mL (≈ 65.7 µM).

In the case of `CCOC(=O)C1=C(C(=O)OCC)N(c2ccc(Cl)cc2)CN(c2ccc(Cl)cc2)C1`, the minimal inhibitory concentration (MIC) against Aspergillus niger stood at 25 µg/mL (≈ 55.6 µM); with Aspergillus flavus, 25 µg/mL (≈ 55.6 µM); against Candida albicans it was 25 µg/mL (≈ 55.6 µM); with Escherichia coli [1], 15 µg/mL (≈ 33.4 µM); against Staphylococcus aureus, 80 µg/mL (≈ 178 µM); against Bacillus subtilis it was 25 µg/mL (≈ 55.6 µM).

Turning to `CCOC(=O)C1=C(C(=O)OCC)N(c2ccc(O)cc2)CN(c2ccc(O)cc2)C1`, the MIC was 50 µg/mL (≈ 121 µM) in the assay on Aspergillus niger; 50 µg/mL (≈ 121 µM) in the assay on Aspergillus flavus; 75 µg/mL (≈ 182 µM) in the assay on Candida albicans; 50 µg/mL (≈ 121 µM) in the assay with Escherichia coli [1]; 100 µg/mL (≈ 242 µM) with Staphylococcus aureus; 40 µg/mL (≈ 97 µM) with Bacillus subtilis.

Take `CCOC(=O)C1=C(C(=O)OCC)N(c2cccc([N+](=O)[O-])c2)CN(c2cccc([N+](=O)[O-])c2)C1`: the MIC against Aspergillus niger came out at 100 µg/mL (≈ 213 µM); against Aspergillus flavus, 100 µg/mL (≈ 213 µM); with Candida albicans, 100 µg/mL (≈ 213 µM); with Escherichia coli [1], 100 µg/mL (≈ 213 µM); against Staphylococcus aureus, 100 µg/mL (≈ 213 µM); in the assay on Bacillus subtilis, 60 µg/mL (≈ 128 µM).

Consider `CCOC(=O)C1=C(C(=O)OCC)N(c2ccccn2)CN(c2ccccn2)C1`, for which the MIC was found to be 25 µg/mL (≈ 65.4 µM) against Aspergillus niger; 12.5 µg/mL (≈ 32.7 µM) against Aspergillus flavus; 25 µg/mL (≈ 65.4 µM) in the assay on Candida albicans; 60 µg/mL (≈ 157 µM) against Escherichia coli [1]; 100 µg/mL (≈ 261 µM) in the assay with Staphylococcus aureus; 20 µg/mL (≈ 52.3 µM) in the assay on Bacillus subtilis.

`CC1(C)S[C@@H]2[C@H](NC(=O)[C@H](N)c3ccccc3)C(=O)N2[C@H]1C(=O)O` [AMPICILLIN]: the MIC in the assay on Escherichia coli [1], against Staphylococcus aureus and in the assay on Escherichia coli [2] was 50 µg/mL (≈ 143 µM) each time.

As to `O=C(O)c1cn(C2CC2)c2cc(N3CCNCC3)c(F)cc2c1=O` [CIPROFLOXACIN], the MIC was found to be 15 µg/mL (≈ 45.3 µM) in the assay with Escherichia coli [1] and 25 µg/mL (≈ 75.4 µM) with Bacillus subtilis.

Consider `OC(Cn1cncn1)(Cn1cncn1)c1ccc(F)cc1F` [FLUCONAZOLE], for which the figures for the minimum inhibitory concentration (MIC) against Aspergillus niger, with Aspergillus flavus and with Candida albicans were 25 µg/mL (≈ 81.6 µM), 25 µg/mL (≈ 81.6 µM) and 40 µg/mL (≈ 131 µM), respectively.

For `Clc1ccc(COC(Cn2ccnc2)c2ccc(Cl)cc2Cl)c(Cl)c1` (stereo not drawn) [MICONAZOLE], the MIC in the assay on Aspergillus niger, in the assay with Aspergillus flavus and with Candida albicans was 12.5 µg/mL (≈ 30 µM) each time.
